Active and inactive are the calls of the source. The rule behind the calls is not given here.
What was measured:
[1] = tested on: Rattus norvegicus; assay: Antiobesity activity in HFD-induced hyperlipidemic Charles Foster rat assessed as decrease in food efficacy ratio at 100 mg/kg, po administered for 4 weeks; format: functional, organism-based; design: dose 100 mg/kg
Method in brief: (§1)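 Adult male Charles Foster rats given high-fat or normal diet 4 weeks, then diet plus vehicle or daily dosing 4 more weeks, sacrificed at week 8. Body weight gain, food intake, food efficiency ratio (weight gain/food intake over the period), and mesenteric, gonadal, inguinal and perirenal fat-pad weights recorded; mean ± SD, n = 6.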

[2] = tested on: Rattus norvegicus; assay: Antihyperlipidemic activity in HFD-induced hyperlipidemic Charles Foster rat assessed as increase in plasma HDL-total cholesterol level at 100 mg/kg, po administered for 4 weeks relative to control; format: functional
Method in brief: (§2)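 After 4 weeks high-fat feeding plus 4 weeks daily dosing, overnight fast, retro-orbital blood into EDTA tubes. Serum split into VLDL, LDL and HDL by polyanionic precipitation; each fraction assayed for TC, PL, TG and apoprotein (mg/dL plasma). Pooled data from 6 rats/group, mean ± SD, dosed groups compared with high-fat group.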

[3] = tested on: Rattus norvegicus; assay: Antihyperlipidemic activity in HFD-induced hyperlipidemic Charles Foster rat assessed as decrease in plasma VLDL-phospholipid level at 100 mg/kg, po administered for 4 weeks relative to control; format: functional; design: scale not given: the % may be the effect or the level left; method in brief: as §2
[4] = tested on: Rattus norvegicus; assay: Antihyperlipidemic activity in Triton WR-1339-induced hyperlipidemic rat assessed as decrease in plasma total cholesterol level at 150 mg/kg, po; format: functional
Method in brief: (§3)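 Separate set of Triton WR-1339-induced hyperlipidemic rats, oral doses of 50, 100 and 150 mg/kg. Plasma TC, PL, TG in mg/dL; PHLA as […]/h/mL plasma. Mean ± SD of six rats versus Triton group.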

[5] = tested on: Rattus norvegicus; assay: Antihyperlipidemic activity in Triton WR-1339-induced hyperlipidemic rat assessed as decrease in plasma phospholipid level at 50 mg/kg, po; format: functional; method in brief: as §3
[6] = tested on: Rattus norvegicus; assay: Antihyperlipidemic activity in po dosed Triton WR-1339-induced hyperlipidemic rat assessed as increase in PHLA; format: functional, organism-based
Method in brief: (§4)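 Triton WR-1339 given to rats to induce hyperlipidemia; oral dosing. Plasma TC, PL, TG in mg/dL; PHLA as […]/h/mL plasma. Mean ± SD of six rats; Triton group compared with control, Triton plus dosed group compared with Triton group.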

[7] = tested on: Rattus norvegicus; assay: Antihyperlipidemic activity in Triton WR-1339-induced hyperlipidemic rat assessed as decrease in plasma phospholipid level at 100 mg/kg, po relative to control; format: functional; design: scale not given: the % may be the effect or the level left; method in brief: as §4
[8] = tested on: Rattus norvegicus; assay: Antihyperlipidemic activity in HFD-induced hyperlipidemic Charles Foster rat assessed as decrease in serum phospholipid level at 100 mg/kg, po administered for 4 weeks relative to control; format: functional; design: scale not given: the % may be the effect or the level left
Method in brief: (§5)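 Male Charles Foster rats (200−225 g): high-fat diet 4 weeks, then diet plus daily dosing 4 weeks. Overnight fast, retro-orbital blood in EDTA (3 mg/mL blood), centrifuged to serum. TC, PL, TG in mg/dL; LCAT as nmol cholesterol released/h/L plasma. Mean ± SD; dosed groups compared with high-fat group, P by significance levels.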

[9] = tested on: Rattus norvegicus; assay: Antihyperlipidemic activity in HFD-induced hyperlipidemic Charles Foster rat assessed as decrease in serum triglyceride level at 100 mg/kg, po administered for 4 weeks relative to control; format: functional; design: scale not given: the % may be the effect or the level left; method in brief: as §5
[10] = tested on: Rattus norvegicus; assay: Antihyperlipidemic activity in Triton WR-1339-induced hyperlipidemic rat assessed as increase in PHLA enzyme level at 150 mg/kg, po; format: functional; method in brief: as §3
[11] = tested on: Rattus norvegicus; assay: Antihyperlipidemic activity in HFD-induced hyperlipidemic Charles Foster rat assessed as decrease in plasma LDL-phospholipid level at 100 mg/kg, po administered for 4 weeks relative to control; format: functional; design: scale not given: the % may be the effect or the level left; method in brief: as §2
[12] = tested on: Rattus norvegicus; assay: Antihyperlipidemic activity in Triton WR-1339-induced hyperlipidemic rat assessed as decrease in plasma total cholesterol level at 100 mg/kg, po relative to control; format: functional; design: scale not given: the % may be the effect or the level left; method in brief: as §4
[13] = tested on: Rattus norvegicus; assay: Antiobesity activity in HFD-induced hyperlipidemic Charles Foster rat assessed as decrease in perirenal fat-pad at 100 mg/kg, po administered for 4 weeks; format: functional, organism-based; design: dose 100 mg/kg; method in brief: as §1
[14] = tested on: Rattus norvegicus; assay: Antihyperlipidemic activity in HFD-induced hyperlipidemic Charles Foster rat assessed as decrease in plasma LDL-total cholesterol level at 100 mg/kg, po administered for 4 weeks relative to control; format: functional; design: scale not given: the % may be the effect or the level left; method in brief: as §2
[15] = tested on: Rattus norvegicus; assay: Antihyperlipidemic activity in po dosed Triton WR-1339-induced hyperlipidemic rat assessed as increase in LCAT enzyme level; format: functional, organism-based; method in brief: as §4
[16] = tested on: Rattus norvegicus; assay: Toxicity in HFD-induced hyperlipidemic Charles Foster rat assessed as decrease in food intake at 100 mg/kg, po administered for 4 weeks; format: organism-based; design: dose 100 mg/kg, route oral; conditions: in vivo, 672 h
Method in brief: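 Adult male Charles Foster rats (200−225 g) were kept at 25−26 °C, 50−70% humidity, and a 12/12 h light/dark cycle. They were fed a high-fat diet for 4 weeks to induce hyperlipidemia, then given high-fat diet plus test agent at 100 mg/kg/d for another 4 weeks. Food intake was recorded over the experimental period, with n = 6 per group, and animals were sacrificed after 8 weeks.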

[17] = tested on: Rattus norvegicus; assay: Antihyperlipidemic activity in Triton WR-1339-induced hyperlipidemic rat assessed as decrease in plasma total cholesterol level at 50 mg/kg, po; format: functional; method in brief: as §3
[18] = tested on: Rattus norvegicus; assay: Antihyperlipidemic activity in HFD-induced hyperlipidemic Charles Foster rat assessed as decrease in plasma VLDL-total cholesterol level at 100 mg/kg, po administered for 4 weeks relative to control; format: functional; design: scale not given: the % may be the effect or the level left; method in brief: as §2
[19] = tested on: Rattus norvegicus; assay: Antihyperlipidemic activity in po dosed Triton WR-1339-induced hyperlipidemic rat assessed as decrease in plasma total cholesterol level; format: functional, organism-based; method in brief: as §4
[20] = tested on: Rattus norvegicus; assay: Antihyperlipidemic activity in HFD-induced hyperlipidemic Charles Foster rat assessed as increase in plasma HDL-phospholipid level at 100 mg/kg, po administered for 4 weeks relative to control; format: functional; method in brief: as §2
[21] = tested on: Rattus norvegicus; assay: Antihyperlipidemic activity in po dosed Triton WR-1339-induced hyperlipidemic rat assessed as decrease in plasma phospholipid level; format: functional, organism-based; method in brief: as §4
[22] = tested on: Rattus norvegicus; assay: Antihyperlipidemic activity in Triton WR-1339-induced hyperlipidemic rat assessed as decrease in plasma phospholipid level at 150 mg/kg, po; format: functional; method in brief: as §3
[23] = tested on: Rattus norvegicus; assay: Antihyperlipidemic activity in Triton WR-1339-induced hyperlipidemic rat assessed as increase in LCAT enzyme level at 150 mg/kg, po; format: functional; method in brief: as §3
[24] = tested on: Rattus norvegicus; assay: Antihyperlipidemic activity in HFD-induced hyperlipidemic Charles Foster rat assessed as decrease in liver triglyceride level at 100 mg/kg, po administered for 4 weeks relative to control; format: functional; design: scale not given: the % may be the effect or the level left
Method in brief: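 Adult male Charles Foster rats (200−225 g), high-fat diet 4 weeks, then diet plus daily dosing 4 more weeks; overnight fast, sacrifice, liver washed in cold 0.15 M KCl and held at 4 °C. Lipids extracted from liver homogenate in CHCl3/CH3OH (2:1 v/v), TC, PL and TG read in mg/g; pooled data from 6 rats/group, mean ± SD.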

[25] = tested on: Rattus norvegicus; assay: Antiobesity activity in HFD-induced hyperlipidemic Charles Foster rat assessed as decrease in inguinal fat-pad at 100 mg/kg, po administered for 4 weeks; format: functional, organism-based; design: dose 100 mg/kg; method in brief: as §1
[26] = tested on: Rattus norvegicus; assay: Antiobesity activity in HFD-induced hyperlipidemic Charles Foster rat assessed as decrease in body weight at 100 mg/kg, po administered for 4 weeks; format: functional, organism-based; design: dose 100 mg/kg; method in brief: as §1
[27] = tested on: Rattus norvegicus; assay: Antihyperlipidemic activity in HFD-induced hyperlipidemic Charles Foster rat assessed as increase in serum LCAT enzyme level at 100 mg/kg, po administered for 4 weeks relative to control; format: functional; method in brief: as §5
[28] = tested on: Rattus norvegicus; assay: Antihyperlipidemic activity in HFD-induced hyperlipidemic Charles Foster rat assessed as decrease in serum total cholesterol level at 100 mg/kg, po administered for 4 weeks relative to control; format: functional; design: scale not given: the % may be the effect or the level left; method in brief: as §5

Row | Structure (SMILES) | Activity [1] | Activity [2] | Activity [3] | Activity [4] | Activity [5] | Activity [6] | Activity [7] | Activity [8] | Activity [9] | percent increase [10] | Activity [11] | Activity [12] | Activity [13] | Activity [14] | Activity [15] | Activity [16] | Activity [17] | Activity [18] | Activity [19] | Activity [20] | further results
1 | CCOC(=O)CCCOc1ccc(C(c2cn(C)c3ccccc23)c2cn(C)c3ccccc23)cc1 | Active | 12% | 11% | 35 mg/dL | 16 mg/dL | Dose-dependent effect | 14% | 25% | 27% | 20% | 20% | 20% | Active | 22% | Dose-dependent effect | Non-toxic | 15 mg/dL | 15% | Dose-dependent effect | 8% | Activity [21]: Dose-dependent effect; Activity [22]: 29 mg/dL; Activity [23]: 21 nmol/h/mL; Activity [24]: 24%; Activity [25]: Active; Activity [26]: Active; Activity [27]: 29%; Activity [28]: 28%
2 | CCOC(=O)C(C)Oc1ccc(C(c2cn(CC)c3ccccc23)c2cn(CC)c3ccccc23)cc1 (stereo unspecified) | Active | 14% | 16% | 33 mg/dL | 15 mg/dL | Dose-dependent effect | 23% | 24% | 25% | 15% | 25% | 22% | Active | 24% | Dose-dependent effect | Non-toxic | 16 mg/dL | 21% | Dose-dependent effect | 13% | Activity [21]: Dose-dependent effect; Activity [22]: 29 mg/dL; Activity [23]: 18 nmol/h/mL; Activity [24]: 27%; Activity [25]: Active; Activity [26]: Active; Activity [27]: 32%; Activity [28]: 25%
